Source: PubChem BioAssay
MT stabilizer – stabilizes microtubules in HeLa cells. HeLa tubulin immunostaining HCS, 24 h; share of cells brighter than vehicle mean+2SD. % tubulin-high responders, % at 10 µM. 200,000 compounds, 0.83% hits. AID 2205;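 active means plate Z-score above 3 for both tubulin-high and condensed-nucleus cell shares, with cell loss under 80%, at 10 µM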;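 further: anti alpha tubulin signal scored within the nucleus-defined area of each cell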
Insulin prom up – MIN6 insulin promoter up-regulation; MIN6 insulin promoter-GFP reporter, high-content imaging; hits give high values; z-score at 5 µM; 190,000 compounds, 0.3% hits; AID 1625;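 active means z-score above 3 at 5 µM with at least 500 cells counted in the well; inconclusive means wells under 500 cells, flagged as cytotoxic or low count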
Autophagy HCS – autophagy modulation, high-content screen; MEF GFP-LC3 puncta imaging; test concentration mostly 10 µM; calls only at 10 µM (by protocol); 190,000 compounds, 0.98% hits; AID 463193;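 active means percentage of spot-positive cells more than 3 SD above its plate mean, without a fluorescence outlier flag or 80% toxicity; inconclusive means no clear call, values can overlap the other calls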;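 further: spot-positive cell cutoff set from DMSO-treated cells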
b-catenin transl – beta-catenin nuclear translocation modulation | HeLa beta-catenin nuclear translocation, immunofluorescence imaging | nuclear translocation activity, % at 5 µM | 190,000 compounds, 0.3% hits | AID 1665;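 active means nuclear translocation activity above 50% at 5 µM, with a well cell count of 50 or more; inconclusive means wells under 50 cells across six images, flagged as toxic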;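 further: per-cell ratio of nuclear to cytoplasmic median beta-catenin stain intensity; plate controls were DMSO negative control for no effect and GSK-3 inhibitor IX positive control for full effect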
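assay system = human HeLa cells, endogenous beta-catenin | times = compound treatment 24 h, 37°C, 5% CO2 | detection = Anti-beta-catenin immunofluorescence on PFA-fixed, Triton-permeabilized cells, DAPI nuclei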
Active calls of the source: *; i = inactive; ? = inconclusive; / = no result shown; + = active, no number. Most compounds without a hit are left out; they make up all but 1.9% or so of the library.

SMILES	MT stabilizer	Insulin prom up	Autophagy HCS	b-catenin transl
COc1cc(C(=O)NC(=S)Nc2cccc(-c3cc4ccccc4oc3=O)c2)cc(OC)c1OC	1.5	-0.98	i	4.2
CCCn1c(=O)c2c(nc3n2CCS3)n(C)c1=O	1.6	-1.05	i	2.3
C1CCC(C(CC2CCCCN2)C2CCCCC2)CC1 (stereo not drawn)	34.8*	/	+	6.7
CCOC(=O)Nc1ccc2c(c1)N(C(=O)N(CC)CC)c1ccccc1CC2	4.2	-0.77	i	-0.5
O=C1c2ccccc2OC2(C=Cc3ccccc3O2)N1Cc1ccccc1 (stereo not drawn)	42.2*	/	i	48.4
CCc1[nH]nc(C(=O)N2CCCC(CCC(=O)N3CCN(c4ccccn4)CC3)C2)c1C (stereo not drawn)	1.8	/	i	-0.6
COc1ccc(/C=N/NC(=O)c2ccc(Cl)cc2)cc1Cn1cc(Cl)cn1	3.4	0.35	i	-1.3
CCOC(=O)C1C(=O)C=C(/C=C/c2ccc(N(C)C)cc2)CC1c1ccccc1 (stereo not drawn)	6.8	9.81*	+	-1.8
COc1cccc(NC(=O)Cn2c(=O)n(-c3ccccc3)c(=O)c3sccc32)c1	2.1	0.17	i	2.2
COc1ccc(-c2[nH]n(-c3ccc([N+](=O)[O-])cc3)c(=O)c2C=NCc2ccc(F)cc2)cc1	5.8	-0.15	+	-1.0
Cn1c(=O)[nH]c(=O)c2c1nc(Br)n2CCCSc1nc2ccccc2o1	24.6*	-0.04	i	/
CN(C)CC(O)CN(c1ccccc1)c1ccccc1 (stereo not drawn)	/	0.89	/	-0.9
O=C(NN1CCOCC1)c1cc(-c2ccc(Cl)c(Cl)c2)nc2ccccc12	3.7	-0.53	i	-1.2
CCN(CC(=O)Nc1ccccc1SC)Cc1nc2ccccc2c(=O)[nH]1	/	0.32	/	2.1
COc1ccc(NC(=O)N(Cc2cc3ccc(OC)cc3[nH]c2=O)CC2CCCO2)cc1 (stereo not drawn)	12.7*	0	i	0.8
COc1ccc(/C=N\NC(=O)CCN2CCN(c3ccccc3)CC2)cc1OC	2.6	-0.09	i	-0.1
O=C(N/N=C/c1ccccc1[N+](=O)[O-])C(=O)N1CCCC1	2.6	0.27	i	-0.2
CCOc1cc(-n2cnnn2)c(OCC)cc1NC(=O)c1cc2ccc(N(CC)CC)cc2oc1=O	3.2	/	+	/
Cc1cc(NC(=O)c2cc(C(C)C)on2)nn1Cc1ccc(Cl)cc1	4.3	0.89	i	0.1
CC(=O)c1cccc(NC(=O)Nc2c(C)nn(C)c2C)c1	2.5	0.19	+	/
N=c1n(CCN2CCCCC2)c2ccccc2n1CC(O)COc1ccccc1 (stereo not drawn)	3.3	-1.33	+	-1.0
CCc1ccc(NC(=O)CCNS(=O)(=O)c2cccc3nonc23)cc1	3.2	0.45	i	-0.3
COC(=O)c1c(C)oc2ccc(N(C(=O)c3ccncc3)S(=O)(=O)c3ccccc3)cc12	1.7	-0.13	i	0.5
Cc1nc(-c2ccccc2)nc2[nH]c(-c3ccccc3)cc(=O)c12	0.5	/	i	/
CCN1/C(=C/c2ccc3cc(C)ccc3[n+]2C)Sc2ccc3sccc3c21	77.4*	?	+	/
SMILES	MT stabilizer	Insulin prom up	Autophagy HCS	b-catenin transl
CCNC(=O)CON=C1c2ccccc2-c2ccccc21	2.4	0.4	+	-2.9
CCOC(=O)c1ccc(NC(=O)N2CCOCC2)cc1	1.5	0.19	i	1.0
Nc1c(C(=O)Nc2nccs2)sc2nc(-c3cccs3)cc(C(F)(F)F)c12	2.6	/	+	-1.9
COc1ccc(S(=O)(=O)N2CCCC2C(=O)Nc2ccc(C(C)=O)cc2)cc1 (stereo not drawn)	4.1	1	i	0.0
Cc1sc(NC(=O)c2ccco2)c(C(c2cccnc2)N2CCC(C)CC2)c1C (stereo not drawn)	3.3	-1.13	i	-2.2
Cc1ccc(C23CC4CC(CC(C(=O)OCC(=O)NC5CCS(=O)(=O)C5)(C4)C2)C3)cc1 (stereo not drawn)	2.1	0.73	i	-1.8
Cc1ccc(CC(=O)NCc2ccc(F)cc2)cc1	24.6*	-0.12	i	13.0
COc1cccc(/C=C(/C#N)c2ccc(F)cc2)c1OCc1cccc(C(=O)O)c1	1.4	-0.19	i	3.2
Cn1c(=O)[nH]c(=O)c2c1nc(N1CCCC1)n2CCCSc1nc2ccccc2o1	2.3	/	i	/
CN(CC(=O)Nc1cc(S(=O)(=O)N2CCOCC2)ccc1Cl)C1CCS(=O)(=O)C1 (stereo not drawn)	1.9	/	i	-0.6
CCOc1ccc2[nH]c(=O)c(CN(Cc3cccs3)Cc3nnnn3C(C)(C)C)cc2c1	32.6*	0.52	i	-3.7
COc1ccc(NC(=O)C(CC(=O)O)C(C)c2ccccc2)cc1 (stereo not drawn)	5.8	-0.07	i	-1.6
CCCC(=O)Nc1ccc(C(=O)NNC(=O)c2ccco2)cc1	2.8	0.33	i	-0.9
